Experimental data published in ChEMBL document CHEMBL4270522, “Halogenated trimethoprim derivatives as multidrug-resistant Staphylococcus aureus therapeutics” (Bioorg Med Chem, 2018).
pIC50: −log10 of the molar value. Converted amounts (≈) assume the structure as drawn.

Legend:
Staphylococcus aureus [1] = assay: Potentiation of TMP-I-mediated antibacterial activity against hospital-associated methicillin-resistant Staphylococcus aureus COL assessed as TMP-I MIC after 20 hrs by CLSI microdilution assay (reference value: 2.50 microg/ml); format: functional
Staphylococcus aureus [2] = assay: Antibacterial activity against hospital-associated methicillin-resistant Staphylococcus aureus COL after 20 hrs by CLSI microdilution assay; format: functional
Staphylococcus aureus [3] = assay: Synergistic antibacterial activity against hospital-associated methicillin-resistant Staphylococcus aureus COL in presence of TMP-Br after 20 hrs by broth microdilution-based checkerboard titration assay; format: functional
Staphylococcus aureus [4] = assay: Synergistic antibacterial activity against methicillin-resistant Staphylococcus aureus USA300 in presence of TMP after 20 hrs by broth microdilution-based checkerboard titration assay; format: functional
Staphylococcus aureus [5] = assay: microbe, parasite or virus in culture; format: functional; settings: USA300, 20 h
Staphylococcus aureus [6] = assay: Potentiation of TMP-mediated antibacterial activity against hospital-associated methicillin-resistant Staphylococcus aureus COL assessed as TMP MIC after 20 hrs by CLSI microdilution assay (reference value: 5 microg/ml); format: functional
Staphylococcus aureus [7] = assay: Synergistic antibacterial activity against methicillin-resistant Staphylococcus aureus USA300 in presence of TMP-Cl after 20 hrs by broth microdilution-based checkerboard titration assay; format: functional
Staphylococcus aureus [8] = assay: microbe, parasite or virus in culture; format: functional; settings: ATCC 29213, 20 h
Staphylococcus aureus [9] = assay: microbe, parasite or virus in culture; format: functional; settings: ATCC 29213, 20 h; remark: listed apart in the source
Staphylococcus aureus [10] = assay: Potentiation of TMP-Br-mediated antibacterial activity against hospital-associated methicillin-resistant Staphylococcus aureus COL assessed as TMP-Br MIC after 20 hrs by CLSI microdilution assay (reference value: 5 microg/ml); format: functional
Staphylococcus aureus [11] = assay: microbe, parasite or virus in culture; format: functional; settings: ATCC 29213, 20 h; remark: listed apart in the source
Staphylococcus aureus [12] = assay: Synergistic antibacterial activity against methicillin-susceptible Staphylococcus aureus ATCC 29213 in presence of TMP after 20 hrs by broth microdilution-based checkerboard titration assay; format: functional
Staphylococcus aureus [13] = assay: Synergistic antibacterial activity against methicillin-susceptible Staphylococcus aureus ATCC 29213 in presence of TMP-Br after 20 hrs by broth microdilution-based checkerboard titration assay; format: functional
Staphylococcus aureus [14] = assay: Synergistic antibacterial activity against methicillin-susceptible Staphylococcus aureus ATCC 29213 in presence of TMP-Cl after 20 hrs by broth microdilution-based checkerboard titration assay; format: functional
Staphylococcus aureus [15] = assay: Potentiation of TMP-Cl-mediated antibacterial activity against methicillin-resistant Staphylococcus aureus USA300 assessed as TMP-Cl MIC after 20 hrs by CLSI microdilution assay (reference value: 2.50 microg/ml); format: functional; settings: USA300, 20 h
Staphylococcus aureus [16] = assay: Synergistic antibacterial activity against methicillin-susceptible Staphylococcus aureus ATCC 29213 in presence of TMP-I after 20 hrs by broth microdilution-based checkerboard titration assay; format: functional
Staphylococcus aureus [17] = assay: microbe, parasite or virus in culture; format: functional; settings: USA300, 20 h; remark: listed apart in the source
Staphylococcus aureus [18] = assay: Antibacterial activity against methicillin-susceptible Staphylococcus aureus ATCC 29213 after 20 hrs by CLSI microdilution assay; format: functional; settings: ATCC 29213, 20 h
Staphylococcus aureus [19] = assay: Synergistic antibacterial activity against methicillin-resistant Staphylococcus aureus USA300 in presence of TMP-Br after 20 hrs by broth microdilution-based checkerboard titration assay; format: functional
Staphylococcus aureus [20] = assay: microbe, parasite or virus in culture; format: functional; settings: ATCC 29213, 20 h; remark: listed apart in the source
Staphylococcus aureus [21] = assay: Synergistic antibacterial activity against hospital-associated methicillin-resistant Staphylococcus aureus COL in presence of TMP-I after 20 hrs by broth microdilution-based checkerboard titration assay; format: functional
Staphylococcus aureus [22] = assay: Potentiation of TMP-Cl-mediated antibacterial activity against hospital-associated methicillin-resistant Staphylococcus aureus COL assessed as TMP-Cl MIC after 20 hrs by CLSI microdilution assay (reference value: 5 microg/ml); format: functional
Staphylococcus aureus [23] = assay: Synergistic antibacterial activity against methicillin-resistant Staphylococcus aureus USA300 in presence of TMP-I after 20 hrs by broth microdilution-based checkerboard titration assay; format: functional
Staphylococcus aureus [24] = assay: Synergistic antibacterial activity against hospital-associated methicillin-resistant Staphylococcus aureus COL in presence of TMP-Cl after 20 hrs by broth microdilution-based checkerboard titration assay; format: functional
Staphylococcus aureus [25] = assay: Antibacterial activity against methicillin-resistant Staphylococcus aureus USA300 after 20 hrs by CLSI microdilution assay; format: functional; settings: USA300, 20 h
Staphylococcus aureus [26] = assay: microbe, parasite or virus in culture; format: functional; settings: USA300, 20 h; remark: listed apart in the source
Staphylococcus aureus [27] = assay: Synergistic antibacterial activity against hospital-associated methicillin-resistant Staphylococcus aureus COL in presence of TMP after 20 hrs by broth microdilution-based checkerboard titration assay; format: functional
Staphylococcus aureus [28] = assay: Antibacterial activity against methicillin-susceptible Staphylococcus aureus ATCC 25923 at 5 ug after 18 to 20 hrs by CLSI disk diffusion assay; format: functional; settings: read-out: DIZ
Summary of the method: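 Mueller-Hinton agar, 4 mm deep, swabbed with PBS-diluted overnight TSB culture (~10^8 CFU/mL). Paper disk (6 mm) loaded with compound in DMSO, incubated 37 °C in ambient air. Complete inhibition zone diameter read from plate back with callipers; 6 mm means no inhibition. At least three independent experiments, mean with standard error.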

Staphylococcus aureus [29] = assay: Antibacterial activity against methicillin-resistant Staphylococcus aureus USA300 at 5 ug after 18 to 20 hrs by CLSI disk diffusion assay; format: functional; settings: read-out: DIZ
Summary of the method: (§1)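 Disk diffusion on 4 mm Mueller-Hinton agar swabbed with about 10^8 CFU/mL suspension in PBS; 6 mm paper disk loaded with 5 µg compound in DMSO; 37 °C ambient air for 18–20 h; diameter of the complete inhibition zone measured in mm with callipers from the plate back; at least three independent experiments, mean with standard error; 6 mm means no inhibition.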

Staphylococcus aureus [30] = assay: Synergistic antibacterial activity against methicillin-resistant Staphylococcus aureus USA300 assessed as fractional inhibitory concentration index in presence of sulfamethoxazole after 18 hrs by broth microdilution-based checkerboard titration assay; format: functional
Staphylococcus aureus [31] = assay: Synergistic antibacterial activity against methicillin-susceptible Staphylococcus aureus ATCC 29213 assessed as fractional inhibitory concentration index in presence of sulfamethoxazole after 18 hrs by broth microdilution-based checkerboard titration assay; format: functional
Staphylococcus aureus [32] = assay: Antibacterial activity against hospital-associated methicillin-resistant Staphylococcus aureus COL at 5 ug after 18 to 20 hrs by CLSI disk diffusion assay; format: functional; settings: read-out: DIZ; summary of the method: as §1
Staphylococcus aureus [33] = assay: Bactericidal activity against methicillin-susceptible Staphylococcus aureus ATCC 29213 preincubated for 20 hrs followed by agar plating and measured after 18 to 20 hrs; format: functional
Summary of the method: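 Broth microdilution per CLSI guideline. Compounds diluted 2-fold in MHB from 100 mM DMSO stocks. Inoculum ~10^5 CFU/mL final, from overnight TSB culture diluted in PBS. Plates incubated at 37 °C. Wells without growth by optical density spread on TSA and incubated at 37 °C. MBC is the lowest concentration giving no colonies. At least triplicate.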

Staphylococcus aureus [34] = assay: Synergistic antibacterial activity against methicillin-susceptible Staphylococcus aureus ATCC 29213 in presence of sulfamethoxazole after 20 hrs by broth microdilution-based checkerboard titration assay; format: functional
Staphylococcus aureus [35] = assay: Bactericidal activity against methicillin-resistant Staphylococcus aureus USA300 preincubated for 20 hrs followed by agar plating and measured after 18 to 20 hrs; format: functional
Summary of the method: (§2)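 MBC taken from broth microdilution (final about 10^5 CFU/mL, Mueller-Hinton broth, 37 °C for 20 h). Clear wells (basal optical density) were spread on TSA plates and incubated at 37 °C for 18–20 h. The lowest concentration giving no colonies is reported. At least triplicate.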

Staphylococcus aureus [36] = assay: Potentiation of sulfamethoxazole-mediated antibacterial activity against hospital-associated methicillin-resistant Staphylococcus aureus COL assessed as sulfamethoxazole MIC after 20 hrs by CLSI microdilution assay (reference value: 200 microg/ml); format: functional
Staphylococcus aureus [37] = assay: Synergistic antibacterial activity against methicillin-resistant Staphylococcus aureus USA300 in presence of sulfamethoxazole after 20 hrs by broth microdilution-based checkerboard titration assay; format: functional
Staphylococcus aureus [38] = assay: Potentiation of sulfamethoxazole-mediated antibacterial activity against methicillin-susceptible Staphylococcus aureus ATCC 29213 assessed as sulfamethoxazole MIC after 20 hrs by CLSI microdilution assay (reference value: 100 microg/ml); format: functional; settings: ATCC 29213, 20 h
Staphylococcus aureus [39] = assay: Bactericidal activity against hospital-associated methicillin-resistant Staphylococcus aureus COL preincubated for 20 hrs followed by agar plating and measured after 18 to 20 hrs; format: functional; summary of the method: as §2
Staphylococcus aureus [40] = assay: Synergistic antibacterial activity against hospital-associated methicillin-resistant Staphylococcus aureus COL in presence of sulfamethoxazole after 20 hrs by broth microdilution-based checkerboard titration assay; format: functional
Staphylococcus aureus [41] = assay: Potentiation of sulfamethoxazole-mediated antibacterial activity against methicillin-resistant Staphylococcus aureus USA300 assessed as sulfamethoxazole MIC after 20 hrs by CLSI microdilution assay (reference value: 100 microg/ml); format: functional; settings: USA300, 20 h
Staphylococcus aureus [42] = assay: Synergistic antibacterial activity against hospital-associated methicillin-resistant Staphylococcus aureus COL assessed as fractional inhibitory concentration index in presence of sulfamethoxazole after 18 hrs by broth microdilution-based checkerboard titration assay; format: functional
A549 = assay: Cytotoxicity against human A549 cells after 24 to 48 hrs by fluorescence-based assay; format: cell-based
Summary of the method: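 A549 cells, ~10^4 per well in DMEM, given 2-fold serial dilutions of compound (DMSO stock diluted in DMEM). Incubated at 37 °C, 5% CO2. PrestoBlue added for 1 h, then fluorescence read at excitation 535 nm and emission 610 nm as a measure of viable cells.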

Cc1cc(NS(=O)(=O)c2ccc(N)cc2)no1 [SULFAMETHOXAZOLE]
MIC (Staphylococcus aureus [1]): 0.16 µg/mL
MIC (Staphylococcus aureus [2]): 200 µg/mL (≈ 790 µM)
FIC (Staphylococcus aureus [3]): 0.06
FIC (Staphylococcus aureus [4]): 0.06
MIC (Staphylococcus aureus [5]): 0.08 µg/mL (≈ 0.316 µM)
MIC (Staphylococcus aureus [6]): 0.31 µg/mL
FIC (Staphylococcus aureus [7]): 0.06
MIC (Staphylococcus aureus [8]): 0.08 µg/mL (≈ 0.316 µM)
MIC (Staphylococcus aureus [9]): 0.08 µg/mL (≈ 0.316 µM)
MIC (Staphylococcus aureus [10]): 0.31 µg/mL
MIC (Staphylococcus aureus [11]): 0.08 µg/mL (≈ 0.316 µM)
FIC (Staphylococcus aureus [12]): 0.06
FIC (Staphylococcus aureus [13]): 0.06
FIC (Staphylococcus aureus [14]): 0.06
MIC (Staphylococcus aureus [15]): 0.16 µg/mL
FIC (Staphylococcus aureus [16]): 0.06
MIC (Staphylococcus aureus [17]): 0.08 µg/mL (≈ 0.316 µM)
MIC (Staphylococcus aureus [18]): 100 µg/mL (≈ 395 µM)
FIC (Staphylococcus aureus [19]): 0.12
MIC (Staphylococcus aureus [20]): 0.08 µg/mL (≈ 0.316 µM)
FIC (Staphylococcus aureus [21]): 0.06
MIC (Staphylococcus aureus [22]): 0.31 µg/mL
FIC (Staphylococcus aureus [23]): 0.06
FIC (Staphylococcus aureus [24]): 0.06
MIC (Staphylococcus aureus [25]): 100 µg/mL (≈ 395 µM)
MIC (Staphylococcus aureus [26]): 0.16 µg/mL (≈ 0.632 µM)
FIC (Staphylococcus aureus [27]): 0.06

COc1cc(Cc2cnc(N)nc2N)cc(OC)c1OC [TRIMETHOPRIM]
MIC (Staphylococcus aureus [2]): 5 µg/mL (≈ 17.2 µM)
zone of inhibition at 5 µg/disc (Staphylococcus aureus [28]): 20.2 mm
zone of inhibition at 5 µg/disc (Staphylococcus aureus [29]): 22.8 mm
fractional inhibitory concentration index (FICI) (Staphylococcus aureus [30]): 0.12
fractional inhibitory concentration index (FICI) (Staphylococcus aureus [31]): 0.12
zone of inhibition at 5 µg/disc (Staphylococcus aureus [32]): 6 mm
MBC (Staphylococcus aureus [33]): 1.25 µg/mL (≈ 4.31 µM)
FIC (Staphylococcus aureus [34]): 0.06
MBC (Staphylococcus aureus [35]): 2.5 µg/mL (≈ 8.61 µM)
MIC (Staphylococcus aureus [36]): 12.5 µg/mL
FIC (Staphylococcus aureus [37]): 0.06
MIC (Staphylococcus aureus [38]): 6.25 µg/mL
MBC (Staphylococcus aureus [39]): 10 µg/mL (≈ 34.4 µM)
MIC (Staphylococcus aureus [18]): 1.25 µg/mL (≈ 4.31 µM)
FIC (Staphylococcus aureus [40]): 0.06
MIC (Staphylococcus aureus [41]): 6.25 µg/mL
fractional inhibitory concentration index (FICI) (Staphylococcus aureus [42]): 0.12
MIC (Staphylococcus aureus [25]): 1.25 µg/mL (≈ 4.31 µM)

COc1cc(Cc2cnc(N)nc2N)cc(I)c1OC
MIC (Staphylococcus aureus [2]): 2.5 µg/mL (≈ 6.47 µM)
zone of inhibition at 5 µg/disc (Staphylococcus aureus [28]): 21 mm
zone of inhibition at 5 µg/disc (Staphylococcus aureus [29]): 22.8 mm
fractional inhibitory concentration index (FICI) (Staphylococcus aureus [30]): 0.12
fractional inhibitory concentration index (FICI) (Staphylococcus aureus [31]): 0.09
zone of inhibition at 5 µg/disc (Staphylococcus aureus [32]): 6 mm
MBC (Staphylococcus aureus [33]): 1.25 µg/mL (≈ 3.24 µM)
FIC (Staphylococcus aureus [34]): 0.03
MBC (Staphylococcus aureus [35]): 1.25 µg/mL (≈ 3.24 µM)
MIC (Staphylococcus aureus [36]): 12.5 µg/mL
FIC (Staphylococcus aureus [37]): 0.06
MIC (Staphylococcus aureus [38]): 3.13 µg/mL
pIC50 (A549): 3.58
MBC (Staphylococcus aureus [39]): 5 µg/mL (≈ 12.9 µM)
MIC (Staphylococcus aureus [18]): 1.25 µg/mL (≈ 3.24 µM)
FIC (Staphylococcus aureus [40]): 0.06
MIC (Staphylococcus aureus [41]): 6.25 µg/mL
fractional inhibitory concentration index (FICI) (Staphylococcus aureus [42]): 0.12
MIC (Staphylococcus aureus [25]): 1.25 µg/mL (≈ 3.24 µM)
